ChEMBL document CHEMBL1123563, “New antifilarial agents. 1. Epoxy sulfonamides and ethynesulfonamides” (J Med Chem, 1987)
Activity calls are given as the source filed them.

How the values were obtained:
[1] = Effective concentration of compound necessary to kill 50% of infective larvae of Molinema dessetae after 7 days was determined in vitro; Value ranges from 20-100; type: functional
In short: (§1)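 Infective larvae from the intermediate host were decontaminated and held 20 per 1.5 mL in a biphasic medium: L929 feeder layer with RPMI and fetal calf serum (90:10), plus penicillin and streptomycin. Compound solutions at several concentrations were made in DMSO, and 10 μL of each was added. After 7 days, survival was corrected by control, in duplicate runs. EC ranges are given in μM.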

[2] = Antifilarial activity against Molinema dessetae in vivo in Proechimys oris the natural host at a dose of 200 mg/kg subcutaneously once a day for 5 days. Value is expressed as number of infected P. oris.; type: functional; conditions: route subcutaneous
In short: (§2)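 Proechimys oris of both sexes were each infected with 200 infective larvae dissected from Aedes aegypti mosquitoes. Microfilaremia was checked, and the rodents were treated 150–180 days post-infection. Compound was given subcutaneously as a 1% carboxymethylcellulose suspension once daily for 5 consecutive days. Microfilaremia was followed for 6 weeks, then adult male and female worms were counted at autopsy. A compound was scored active if no males and ≤1.6 females were found (p = 0.12).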

[3] = tested on: molinema dessetae; assay: Antifilarial activity against Molinema dessetae in vivo against male adult worms at a dose of 200 mg/kg subcutaneously once a day for 5 days; Inactive; type: functional, organism-based; design: dose 200 mg/kg; in short: as §2
[4] = tested on: molinema dessetae; assay: Antifilarial activity against Molinema dessetae in vivo against female adult worms at a dose of 200 mg/kg subcutaneously once a day for 5 days; type: functional, organism-based; design: dose 200 mg/kg; in short: as §2
[5] = tested on: molinema dessetae; assay: Effective concentration of compound necessary to kill 90% of infective larvae of Molinema dessetae after 7 days was determined in vitro; Value ranges from 100-500; type: functional; in short: as §1
[6] = tested on: molinema dessetae; assay: Antifilarial activity against Molinema dessetae in vivo against female adult worms at a dose of 200 mg/kg subcutaneously once a day for 5 days; Inactive; type: functional, organism-based; design: dose 200 mg/kg; in short: as §2
[7] = tested on: molinema dessetae;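 also: in vitro assay on infective-stage larvae, EC90 being the concentration lethal to 90% of larvae after 7 days of exposure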
[8] = Effective concentration of compound necessary to kill 50% of infective larvae of Molinema dessetae after 7 days was determined in vitro; Value ranges from 100-500; type: functional; in short: as §1
[9] = Effective concentration of compound necessary to kill 50% of infective larvae of Molinema dessetae after 7 days was determined in vitro; type: functional
[10] = tested on: molinema dessetae; assay: Antifilarial activity against Molinema dessetae in vivo against male adult worms at a dose of 100 mg/kg subcutaneously once a day for 5 days; Active; type: functional, organism-based; design: dose 100 mg/kg; in short: as §2
[11] = tested on: molinema dessetae; assay: Antifilarial activity against Molinema dessetae in vivo against male adult worms at a dose of 200 mg/kg subcutaneously once a day for 5 days; Active; type: functional, organism-based; design: dose 200 mg/kg; in short: as §2
[12] = tested on: molinema dessetae; assay: Antifilarial activity against Molinema dessetae in vivo against female adult worms at a dose of 200 mg/kg subcutaneously once a day for 5 days; Active; type: functional, organism-based; design: dose 200 mg/kg; in short: as §2
[13] = Antifilarial activity against Molinema dessetae in vivo in Proechimys oris the natural host at a dose of 100 mg/kg subcutaneously once a day for 5 days. Value is expressed as number of infected P. oris.; type: functional; conditions: route subcutaneous; in short: as §2
[14] = Antifilarial activity against Molinema dessetae in vivo in Proechimys oris the natural host at a dose of 10 mg/kg subcutaneously once a day for 5 days. Value is expressed as number of infected P. oris.; type: functional; conditions: route subcutaneous; in short: as §2
[15] = tested on: molinema dessetae; assay: Antifilarial activity against Molinema dessetae in vivo against female adult worms at a dose of 10 mg/kg subcutaneously once a day for 5 days; Inactive; type: functional, organism-based; design: dose 10 mg/kg; in short: as §2
[16] = tested on: molinema dessetae; assay: Antifilarial activity against Molinema dessetae in vivo against male adult worms at a dose of 100 mg/kg subcutaneously once a day for 5 days; Inactive; type: functional, organism-based; design: dose 100 mg/kg; in short: as §2
[17] = tested on: molinema dessetae; assay: Antifilarial activity against Molinema dessetae in vivo against female adult worms at a dose of 100 mg/kg subcutaneously once a day for 5 days; Inactive; type: functional, organism-based; design: dose 100 mg/kg; in short: as §2
[18] = tested on: molinema dessetae; assay: Effective concentration of compound necessary to kill 90% of infective larvae of Molinema dessetae after 7 days was determined in vitro; Value ranges from 20-100; type: functional; in short: as §1
[19] = tested on: molinema dessetae; assay: Antifilarial activity against Molinema dessetae in vivo in Proechimys oris the natural host at a dose of 0.2 mg/kg subcutaneously once a day for 5 days. Value is expressed as number of infected P. oris.; type: functional, organism-based; design: dose 0.2 mg/kg
[20] = tested on: molinema dessetae; assay: Antifilarial activity against Molinema dessetae in vivo against male adult worms at a dose of 0.2 mg/kg subcutaneously once a day for 5 days; Active; type: functional, organism-based; design: dose 0.2 mg/kg
[21] = tested on: molinema dessetae; assay: Antifilarial activity against Molinema dessetae in vivo against female adult worms at a dose of 0.2 mg/kg subcutaneously once a day for 5 days; Active; type: functional, organism-based; design: dose 0.2 mg/kg
[22] = tested on: molinema dessetae; assay: Antifilarial activity against Molinema dessetae in vivo against female adult worms at a dose of 40 mg/kg subcutaneously once a day for 5 days; Active; type: functional, organism-based; design: dose 40 mg/kg
[23] = Antifilarial activity against Molinema dessetae in vivo in Proechimys oris the natural host at a dose of 40 mg/kg subcutaneously once a day for 5 days. Value is expressed as number of infected P. oris.; type: functional; conditions: route subcutaneous
[24] = tested on: molinema dessetae; assay: Antifilarial activity against Molinema dessetae in vivo against male adult worms at a dose of 40 mg/kg subcutaneously once a day for 5 days; Active; type: functional, organism-based; design: dose 40 mg/kg

EC90 [7]	Compound	Activity [2]	Activity [3]	Activity [6]	EC50 [9]	other results
> 500 µM	CN1CCN(S(=O)(=O)C2CC2c2ccccc2)CC1 (stereo not drawn)	2	inactive	inactive	–	EC50 [8]: 500 µM
> 500 µM	C[C@@]1(c2ccccc2)O[C@@H]1S(=O)(=O)N1CCOCC1	2	inactive	inactive	> 500 µM	–
< 20 µM	O=S(=O)(C#Cc1ccccc1)N1CCOCC1	2	–	–	< 20 µM	Activity [10]: Active; Activity [11]: Active; Activity [12]: Active; Activity [13]: 2; Activity [14]: 2; Activity [15]: inactive
< 20 µM	IVERMECTIN	–	–	–	–	Activity [19]: 2; Activity [20]: Active; Activity [21]: Active
> 500 µM	CCN(CC)C(=O)N1CCN(C)CC1 [DIETHYLCARBAMAZINE]	2	–	–	> 500 µM	Activity [11]: Active; Activity [12]: Active
< 20 µM	Cc1cccc(C2OC2S(=O)(=O)N2CCOCC2)c1 (stereo not drawn)	2	inactive	inactive	< 20 µM	–
> 500 µM	C=C(CS(=O)(=O)N1CCN(C)CC1)c1ccccc1	–	–	–	–	EC50 [8]: 500 µM
< 20 µM	Cc1ccccc1C1OC1S(=O)(=O)N1CCOCC1 (stereo not drawn)	1	inactive	inactive	< 20 µM	–
> 500 µM	CN1CCNCC1 [METHYLPIPERAZINE]	–	–	–	> 500 µM	–

Second part, the compound before the results:

Compound	EC90 [7]	Activity [2]	Activity [3]	Activity [6]	EC50 [9]	other results
CCCN1CCN(S(=O)(=O)C2OC2c2ccccc2)CC1 (stereo not drawn)	–	2	inactive	–	–	EC50 [1]: 100 µM; Activity [4]: inactive; EC90 [5]: 500 µM
O=C(CN1CCOCC1)c1ccccc1	> 500 µM	–	–	–	> 500 µM	Activity [16]: inactive; Activity [17]: inactive; Activity [13]: 2
O=S(=O)(C1OC1c1ccccc1)N1CCN(c2cccc(C(F)(F)F)c2)CC1 (stereo not drawn)	–	2	inactive	inactive	–	EC90 [18]: 100 µM; EC50 [1]: 100 µM
CCOC(=O)N1CCN(S(=O)(=O)C2OC2c2ccccc2)CC1 (stereo not drawn)	–	2	inactive	inactive	< 20 µM	EC90 [18]: 100 µM
Cc1ccc(C(=O)Nc2ccc(S(=O)(=O)O)c3cc(S(=O)(=O)O)cc(S(=O)(=O)O)c23)cc1NC(=O)c1cccc(NC(=O)Nc2cccc(C(=O)Nc3cc(C(=O)Nc4ccc(S(=O)(=O)O)c5cc(S(=O)(=O)O)cc(S(=O)(=O)O)c45)ccc3C)c2)c1 [SURAMIN]	–	–	–	–	–	Activity [22]: Active; Activity [23]: 2; EC50 [8]: 500 µM; Activity [24]: Active; EC90 [5]: 500 µM
O=S(=O)([C@@H]1O[C@@H]1c1ccccc1)N1CCOCC1	–	2	inactive	inactive	–	EC50 [1]: 100 µM; EC90 [5]: 500 µM
CN1CCN(S(=O)(=O)CC(=O)c2ccccc2)CC1	> 500 µM	–	–	–	> 500 µM	–
O=S(=O)(C1OC1c1ccc(Cl)c(Cl)c1)N1CCCC1 (stereo not drawn)	–	–	–	–	–	EC90 [18]: 100 µM; EC50 [1]: 100 µM
O=S(=O)(C1CC1c1ccccc1)N1CCOCC1 (stereo not drawn)	–	2	inactive	inactive	–	–
Cc1cccc(C2OC2S(=O)(=O)N2CCN(C)CC2)c1 (stereo not drawn)	–	–	–	–	–	EC50 [8]: 500 µM; EC90 [5]: 500 µM
CN1CCN(S(=O)(=O)/C=C/c2ccccc2)CC1	> 500 µM	1	inactive	inactive	–	EC50 [8]: 500 µM
O=C(CS(=O)(=O)N1CCOCC1)c1ccccc1	> 500 µM	2	inactive	inactive	> 500 µM	–
O=[N+]([O-])c1ccc(C2OC2S(=O)(=O)N2CCOCC2)cc1 (stereo not drawn)	< 20 µM	–	–	–	< 20 µM	–
